{
  "source": "the array DNA melting data of Ke et al. (doi:10.1101/2024.01.08.574731)",
  "key": {"[1]": {"assay": "folding enthalpy; higher = less favourable; fluorescence melt of hairpins on a sequencing array, two-state fit", "conditions": "sodium 0.088 M", "method_in_brief": "(§1)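 Hairpins were imaged by Cy3 fluorescence on a sequenced MiSeq flow cell with annealed Cy3 and quencher oligos, in 50 mM Na-HEPES pH 8.0, 25 mM NaCl, in 2.5 °C steps up to 60 °C. Bootstrapped two-state fits of normalised signals gave melting temperature and folding enthalpy. Four replicates were combined by inverse variance, and fitted temperatures were raised by 9.35 °C to match UV melts.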"}, "[2]": {"assay": "melting temperature; fluorescence melt of hairpins on a sequencing array, two-state fit, raised by 9.35 °C to match UV melts", "conditions": "sodium 0.088 M", "method_in_brief": "as §1"}},
  "data": [
    {"sequence": "GGTGACGGAAACGTCGCC ((.((((....)))).))", "values": [
      {"measurement": "folding enthalpy", "setting": "[1]", "value": -34, "unit": "kcal/mol"},
      {"measurement": "Tm", "setting": "[2]", "value": 64.6, "unit": "°C"}
    ]},
    {"sequence": "GGTAGGCCGAAAGGCACC (((..(((....))))))", "values": [
      {"measurement": "folding enthalpy", "setting": "[1]", "value": -12, "unit": "kcal/mol"},
      {"measurement": "Tm", "setting": "[2]", "value": 41.9, "unit": "°C"}
    ]},
    {"sequence": "GATCTTGCATAAGATC ((((((....))))))", "values": [
      {"measurement": "folding enthalpy", "setting": "[1]", "value": -39.9, "unit": "kcal/mol"},
      {"measurement": "Tm", "setting": "[2]", "value": 50.9, "unit": "°C"}
    ]},
    {"sequence": "CTTTGGAAACAAAG (((((....)))))", "values": [
      {"measurement": "folding enthalpy", "setting": "[1]", "value": -22.4, "unit": "kcal/mol"},
      {"measurement": "Tm", "setting": "[2]", "value": 37.1, "unit": "°C"}
    ]},
    {"sequence": "GCCTAGCGAAAGCTATGC ((.((((....)))).))", "values": [
      {"measurement": "folding enthalpy", "setting": "[1]", "value": -23.6, "unit": "kcal/mol"},
      {"measurement": "Tm", "setting": "[2]", "value": 46.2, "unit": "°C"}
    ]},
    {"sequence": "GGGTGCGCGAAAGCGCCC (((..(((....))))))", "values": [
      {"measurement": "folding enthalpy", "setting": "[1]", "value": -10.8, "unit": "kcal/mol"},
      {"measurement": "Tm", "setting": "[2]", "value": 55.5, "unit": "°C"}
    ]},
    {"sequence": "GGGCTAGAAATAGCCC ((((((....))))))", "values": [
      {"measurement": "folding enthalpy", "setting": "[1]", "value": -30.3, "unit": "kcal/mol"},
      {"measurement": "Tm", "setting": "[2]", "value": 64, "unit": "°C"}
    ]},
    {"sequence": "GGCTAACGAAAGTTTGCC (((.(((....))).)))", "values": [
      {"measurement": "folding enthalpy", "setting": "[1]", "value": -61, "unit": "kcal/mol"},
      {"measurement": "Tm", "setting": "[2]", "value": 54.7, "unit": "°C"}
    ]},
    {"sequence": "GCTTGGGGAAACCTGAGC (((..((....))..)))", "values": [
      {"measurement": "folding enthalpy", "setting": "[1]", "value": -30.3, "unit": "kcal/mol"},
      {"measurement": "Tm", "setting": "[2]", "value": 40, "unit": "°C"}
    ]},
    {"sequence": "GCGCAGCGAAAGCTTCGC (((.(((....))).)))", "values": [
      {"measurement": "folding enthalpy", "setting": "[1]", "value": -36.1, "unit": "kcal/mol"},
      {"measurement": "Tm", "setting": "[2]", "value": 51.4, "unit": "°C"}
    ]},
    {"sequence": "GTTGGACGAAAGTCAAAC (((.(((....))).)))", "values": [
      {"measurement": "folding enthalpy", "setting": "[1]", "value": -26.9, "unit": "kcal/mol"},
      {"measurement": "Tm", "setting": "[2]", "value": 50.9, "unit": "°C"}
    ]}
  ]
}
